Read-outs that look alike come from different tables or passages of the source.
How the values were obtained:
[1] = Safety evaluation; assay type: in vivo, human
How it was run: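 Single abdominal s.c. 200 μg dose given fasting on day 1. Monitoring covered adverse events, vital signs, physical examination, fasting venous glucose, blood and urine routine, blood biochemistry and 12-lead ECG. Assessments were at 24, 144, 312 and 720 h post-dose. The safety set comprised all dosed subjects with post-dose safety data.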

[2] = assay type: in vivo, human; details: for AUC0–inf, geometric mean / Cmax, geometric mean / AUC_% Extrap / CL/F / Cmax / T1/2 / Tmax / Vz/F / median Tmax: single 200 μg s.c.; for AUC_% Extrap / CL/F / Cmax / T1/2 / Tmax / Vz/F: mean ± SD
How it was run: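 Open-label phase I study in renally impaired and matched normal-function adults (CLcr ≥90 mL/min), with or without T2DM. A single abdominal s.c. injection was given at 08:00, followed by a standard breakfast. […] Parameters came from noncompartmental analysis; log-transformed AUC0–inf ratios to the normal group were given with 90% CI.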

[3] = cited from earlier work
[4] = Mild impairment (n=8), single 200 μg s.c.
[5] = Moderate impairment (n=8), single 200 μg s.c.
[6] = Normal renal function (n=10), single 200 μg s.c.
[7] = all groups (26 subjects), single 200 μg s.c.

## Polyethylene glycol loxenatide [PEX168]
[1]; [4]
  Treatment-emergent AE: Abdominal discomforts, %: 0%
  Treatment-emergent AE: Acute kidney injury, %: 0%
  Treatment-emergent AE: Anaemia, %: 0%
  Treatment-emergent AE: Bloating, %: 25%
  Treatment-emergent AE: Hiccup, %: 12.5%
  Treatment-emergent AE: Increased white blood cell count, %: 0%
  Treatment-emergent AE: Nausea, %: 50%
  Treatment-emergent AE: Oropharyngeal discomfort, %: 12.5%
  Treatment-emergent AE: Overall AEs, %: 87.5%
  Treatment-emergent AE: Retching, %: 0%
  Treatment-emergent AE: Vomiting, %: 50%
[1]; [5]
  Treatment-emergent AE: Abdominal discomforts, %: 0%
  Treatment-emergent AE: Acute kidney injury, %: 12.5%
  Treatment-emergent AE: Anaemia, %: 12.5%
  Treatment-emergent AE: Bloating, %: 0%
  Treatment-emergent AE: Hiccup, %: 12.5%
  Treatment-emergent AE: Increased white blood cell count, %: 12.5%
  Treatment-emergent AE: Nausea, %: 62.5%
  Treatment-emergent AE: Oropharyngeal discomfort, %: 0%
  Treatment-emergent AE: Overall AEs, %: 87.5%
  Treatment-emergent AE: Retching, %: 12.5%
  Treatment-emergent AE: Vomiting, %: 50%
[1]; [6]
  Treatment-emergent AE: Abdominal discomforts, %: 10%
  Treatment-emergent AE: Acute kidney injury, %: 0%
  Treatment-emergent AE: Anaemia, %: 0%
  Treatment-emergent AE: Bloating, %: 50%
  Treatment-emergent AE: Hiccup, %: 0%
  Treatment-emergent AE: Increased white blood cell count, %: 0%
  Treatment-emergent AE: Nausea, %: 20%
  Treatment-emergent AE: Oropharyngeal discomfort, %: 0%
  Treatment-emergent AE: Overall AEs, %: 70%
  Treatment-emergent AE: Retching, %: 0%
  Treatment-emergent AE: Vomiting, %: 0%
[1]; [7]
  AE: gastrointestinal disorders, subjects: 80.8%
  AE: laboratory tests, subjects: 42.3%
  AE: metabolism and nutrition disorders, subjects: 42.3%
[1]; all groups, single 200 μg s.c., including nausea, vomiting and bloating
  Treatment-emergent AE: gastrointestinal disorders, subjects: 80.8%
[1]; single dose of 200 μg, patients with mild-to-moderate renal impairment
  Tolerability: well tolerated
[2]; Mild impairment (n=8)
  AUC0–inf, geometric mean: 16 500 h^*ng/mL
  Cmax, geometric mean: 48.5 ng/mL
[2]; Mild renal impairment, n=8
  AUC_% Extrap: 3.49 ± 1.32%
  CL/F: 0.0136 ± 0.00657 L/h
  Cmax: 54.1 ± 29.7 ng/mL
  T1/2: 117 ± 16.5 h
  Tmax: 123 ± 15.4 h
  Vz/F: 2.28 ± 1.09 L
[2]; Moderate impairment (n = 7)
  AUC0–inf, geometric mean: 29 200 h^*ng/mL
  Cmax, geometric mean: 73.1 ng/mL
[2]; Moderate renal impairment, n=7
  AUC_% Extrap: 6.92 ± 1.75%
  CL/F: 0.00711 ± 0.0022 L/h
  Cmax: 78.1 ± 35.9 ng/mL
  T1/2: 163 ± 14.7 h
  Tmax: 144 ± 33.9 h
  Vz/F: 1.69 ± 0.61 L
[2]; Normal (n = 8)
  AUC0–inf, geometric mean: 14 600 h^*ng/mL
  Cmax, geometric mean: 56.6 ng/mL
[2]; Normal renal function, n=8
  CL/F: 0.0140 ± 0.00298 L/h
  Tmax: 114 ± 45.8 h
  Vz/F: 2.44 ± 0.56 L
[2]; mild impairment group
  median Tmax: 120 h
[2]; mild impairment relative to normal renal function, 90%CI 61.5–119
  Cmax, geometric mean ratio normal vs mild: 85.6%
[2]; mild impairment relative to normal renal function, 90%CI 82.1–156
  AUC0–inf, geometric mean ratio normal vs mild: 113%
[2]; mild renal impairment
  AUC0–inf increase compared to the normal group: 13.1%
  Cmax reduction compared to the normal group: 14.3%
[2]; moderate impairment group
  median Tmax: 144 h
[2]; moderate impairment relative to normal renal function, 90%CI 91.7–182
  Cmax, geometric mean ratio normal vs moderate: 129%
[2]; moderate impairment relative to normal renal function, 90%CI 144–280
  AUC0–inf, geometric mean ratio normal vs moderate: 201%
[2]; moderate renal impairment
  AUC0–inf increase compared to the normal group: 100.7%
  Cmax increase compared to the normal group: 29.1%
[2]; normal group
  median Tmax: 96 h

## exenatide
[3]
  in vivo half-life: 2 to 3 h
